Data set [1] deals with T1, Cysteine protease (Leishmania donovani, UniProt Q95WR6).
T1 sequence (Q95WR6 whole entry): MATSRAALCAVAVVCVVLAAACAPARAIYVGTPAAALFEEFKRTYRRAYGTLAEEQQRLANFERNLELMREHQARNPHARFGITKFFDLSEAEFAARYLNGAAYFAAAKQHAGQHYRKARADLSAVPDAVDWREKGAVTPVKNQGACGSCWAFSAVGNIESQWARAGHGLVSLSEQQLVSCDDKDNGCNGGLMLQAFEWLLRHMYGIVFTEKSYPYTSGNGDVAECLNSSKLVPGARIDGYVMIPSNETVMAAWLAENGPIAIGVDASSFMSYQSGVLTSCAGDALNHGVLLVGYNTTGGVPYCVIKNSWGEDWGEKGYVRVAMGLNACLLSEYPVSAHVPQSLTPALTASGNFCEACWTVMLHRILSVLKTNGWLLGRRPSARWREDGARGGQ
Description: (§1) Inhibition of Leishmania donovani cysteine protease.

Data set [2] has as its target T2, Cysteine protease falcipain-3 (Plasmodium falciparum, UniProt Q9NBA7).
T2 sequence (Q9NBA7 whole entry): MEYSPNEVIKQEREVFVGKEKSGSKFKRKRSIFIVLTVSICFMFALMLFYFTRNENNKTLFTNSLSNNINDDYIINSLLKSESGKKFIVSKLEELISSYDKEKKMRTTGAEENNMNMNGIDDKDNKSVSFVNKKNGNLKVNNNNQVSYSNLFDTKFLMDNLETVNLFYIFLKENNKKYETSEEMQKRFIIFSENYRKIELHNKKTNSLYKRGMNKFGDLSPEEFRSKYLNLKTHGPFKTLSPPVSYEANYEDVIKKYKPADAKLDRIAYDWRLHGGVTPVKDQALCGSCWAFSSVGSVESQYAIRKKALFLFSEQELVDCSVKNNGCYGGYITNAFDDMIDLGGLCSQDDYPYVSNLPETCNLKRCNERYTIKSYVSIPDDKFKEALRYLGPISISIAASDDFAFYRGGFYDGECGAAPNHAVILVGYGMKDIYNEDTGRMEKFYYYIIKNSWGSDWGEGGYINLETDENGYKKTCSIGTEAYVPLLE
Description: Inhibition of Plasmodium falciparum recombinant falcipain-3. In a few lines:
(§2)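 Equal amounts of recombinant enzyme preincubated 30 min at room temperature with serial inhibitor dilutions from DMSO stocks (DMSO at most 1% in assay) in 100 mM sodium acetate pH 5.5, 10 mM dithiothreitol. Z-Leu-Arg-AMC then added to 25 μM final; fluorescence followed 15 min at room temperature. IC50 taken from percent activity versus concentration plots.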

The subject of data set [3] is Leishmania donovani. Description: Antileishmanial activity against Leishmania donovani promastigotes after 72 hrs by Alamar blue assay. Format: functional, organism-based. In a few lines: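 L. donovani promastigote culture at 2 × 10⁶ cells/mL given diluted compounds, incubated 72 h at 26 °C; growth read by Alamar blue. Pentamidine and amphotericin B as reference agents; IC50 computed from growth inhibition curve.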
For orientation: Resazurin is reduced to fluorescent resorufin, in cell work by metabolically active cells.

In data set [4] the test system is Vero. Description: Cytotoxicity against Vero cells at 23.8 ug/mL by Neutral red assay. The format is cell-based. To be noted: chlorocebus sabaeus. The method in brief:
(§3)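 VERO monkey kidney […] exposed to compounds alongside the antiparasitic assays, viability by Neutral Red uptake; highest concentration tested 23.8 μg/mL; IC50 computed from growth inhibition curve.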

The target in data set [5] is T3, Falcipain 2 (Plasmodium falciparum, UniProt Q9N6S8).
T3 sequence (Q9N6S8 whole entry): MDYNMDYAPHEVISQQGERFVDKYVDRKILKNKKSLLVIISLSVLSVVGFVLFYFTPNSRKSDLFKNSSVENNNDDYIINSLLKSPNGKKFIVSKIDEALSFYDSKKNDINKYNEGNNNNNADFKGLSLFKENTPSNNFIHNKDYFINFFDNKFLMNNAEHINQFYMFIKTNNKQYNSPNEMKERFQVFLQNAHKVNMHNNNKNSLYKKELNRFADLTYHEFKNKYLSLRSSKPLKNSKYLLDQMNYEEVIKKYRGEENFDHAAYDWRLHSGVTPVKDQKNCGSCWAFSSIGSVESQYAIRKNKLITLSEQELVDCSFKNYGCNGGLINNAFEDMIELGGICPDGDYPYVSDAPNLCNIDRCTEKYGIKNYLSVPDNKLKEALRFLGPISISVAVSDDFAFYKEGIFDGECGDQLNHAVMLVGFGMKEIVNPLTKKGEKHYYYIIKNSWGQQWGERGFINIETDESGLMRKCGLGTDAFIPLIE
Description: Inhibition of Plasmodium falciparum recombinant falcipain-2. The method in brief: as §2

In data set [6] the test system is Plasmodium falciparum. Put plainly: Antiplasmodial activity against chloroquine-sensitive Plasmodium falciparum D6 after 48 hrs as LDH reporter activity. Format: functional, organism-based. Particulars: D6, 48 h. The method in brief:
(§4)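 Asynchronous P. falciparum cultures (2% hematocrit, 2% parasitemia) were exposed to compound dilutions prepared in DMSO. They were incubated 48 h at 37 °C in a humidified chamber under 90% N2, 5% CO2, 5% O2. Growth was read as parasite lactate dehydrogenase activity using Malstat reagent. Medium-only and erythrocyte-only wells were included, with chloroquine and artemisinin as positive and DMSO as negative controls.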

For data set [7], the system named is Plasmodium falciparum. Put plainly: Antiplasmodial activity against chloroquine-resistant Plasmodium falciparum W2 as LDH activity after 48 hrs. Format: functional, organism-based. Particulars: W2, 48 h. The method in brief: as §4
The subject of data set [8] is Vero. Put plainly: Cytotoxicity against Vero cells by Neutral red assay. The format is cell-based. Particulars: chlorocebus sabaeus. The method in brief:
as §3

In data set [9] the target is T4, Cysteine protease (Leishmania donovani) (UniProt Q95WR6).
T4 sequence (whole entry): T1 sequence (Q95WR6 whole entry)
The description is as §1.

Calls of active or inactive are those of the source. The rule behind the calls is not given here.

The compound `CC(C)CC(=O)N[C@H](C(=O)N[C@H](C(=O)N[C@@H](CC(C)C)[C@@H](O)CC(=O)N[C@@H](C)C(=O)N[C@@H](CC(C)C)[C@@H](O)CC(=O)O)C(C)C)C(C)C` [PEPSTATIN] displayed an IC50 in data set [1] of 0.16 µM.
Regarding `O=C(O)c1ccccc1N/N=C/c1ccc(/C=N/Nc2ccccc2C(=O)O)cc1`, the results for the IC50 in data set [2], in [1] and in [5] were 4.9 µM, 72 µM and 1 µM, respectively. In [3], the result was inactive. Further, the Activity entry in data set [4] was “Non-toxic”. Also, the results for the EC50 in data set [6] and in data set [7] were 34.8 µM and 41 µM, respectively.
For `Oc1cccc(/C=N\c2cccc3c(/N=C/c4cccc(O)c4O)cccc23)c1O`, the half-inhibitory concentration (IC50) in [2] came to 5.8 µM; in data set [8] it was 28.9 µM; in data set [3], 8.8 µM; in [1], 113 µM; in data set [5], 4.6 µM. Moreover, the EC50 in data set [6] was 6.9 µM; in data set [7], 6.6 µM.
For the compound `Oc1ccc(/C=N/c2ccc(/N=C/c3ccc(O)cc3O)c(Cl)c2)c(O)c1`, the half-maximal inhibitory concentration (IC50) in data set [2] amounted to 7.5 µM; in data set [1], 65.3 µM; in [5], 2.1 µM. In data set [3], the result was inactive. In addition, the Activity entry in data set [4] is “Non-toxic”. Moreover, the figures for the concentration for a half-maximal effect (EC50) in [6] and in data set [7] were 12.3 µM and 20.9 µM, respectively.
For the compound `O=C(CN1C(=O)/C(=N\NC(=O)c2ccncc2)c2ccccc21)Nc1ccccc1`, the IC50 is 62.2 µM in data set [2], 62.6 µM in data set [1] and 40.9 µM in data set [5]. The outcome in [3] was inactive. The Activity result in data set [4] is on record as “Non-toxic”. Moreover, the concentration for a half-maximal effect (EC50) in data set [6] came out at 56.3 µM; in [7] it was 59.6 µM.
As to `O=C(Cn1nnc(-c2ccccc2)n1)N/N=C1\C(=O)Nc2ccccc21`, the half-maximal inhibitory concentration (IC50) is greater than 50 µM in data set [2], 130 µM in data set [1] and 27.3 µM in [5]. Besides, the outcome in data set [3] was inactive. The Activity result in data set [4] is reported as “Non-toxic”. Besides, the half-maximal effective concentration (EC50) is 68.5 µM in [6] and 43.2 µM in data set [7].
As to `CCOP(=O)(CC(=O)NNC(=O)Nc1cccc2ccccc12)OCC`, the IC50 in data set [2] was greater than 50 µM; in [5], 53.4 µM. The outcome in data set [3] and in data set [9] was inactive. For the same compound, the Activity result in data set [4] is recorded as “Non-toxic”. The EC50 was 52.7 µM in data set [6] and 40.9 µM in data set [7].
On to `COC(=O)c1ccccc1NC(=O)COC(=O)CSc1nc(C)cc(C)n1`, for which the IC50 in data set [2] amounted to 12 µM; in data set [5], 6.2 µM. Besides, the outcome in data set [3] and in data set [9] was inactive. Besides, in [4], the Activity result is “Non-toxic”. The EC50 in [6] and in data set [7] was 61.1 µM throughout.

As a reminder, the IC50 is the concentration that inhibits the measured activity by half. As a reminder, the EC50 is the concentration that produces a half-maximal response.

The record behind these values is ChEMBL document CHEMBL1149285, “Identification of novel parasitic cysteine protease inhibitors using virtual screening. 1. The ChemBridge database” (J Med Chem, 2004).
